Measurements taken from ChEMBL document CHEMBL1142189 (Antimicrob Agents Chemother, 2007).
Converted amounts (≈) assume the structure as drawn.

Assays:
Type in all cases: functional, organism-based
Plasmodium falciparum [1] = assay: Inhibition of Plasmodium falciparum AZ10011003 isolate in HRP2 ELISA
Summary of the method: (§1)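 Fresh pre-treatment clinical P. falciparum isolates, unfrozen, unwashed and not precultured, in duplicate at 1.5% hematocrit in RPMI 1640 with 0.5% Albumax and 25 mg/liter gentamicin. Plates carried predried twofold dilutions, single or in an 8x8 checkerboard. Incubation was 72 h at 37.5°C in 5% CO2/5% O2/90% N2, then two freeze-thaws. HRP2 sandwich ELISA read at 450 nm; IC50 from nonlinear regression.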

Plasmodium falciparum [2] = assay: Inhibition of Plasmodium falciparum AZ10011022 isolate in HRP2 ELISA; summary of the method: as §1
Plasmodium falciparum [3] = assay: Inhibition of Plasmodium falciparum AZ10011017 isolate in HRP2 ELISA
Plasmodium falciparum [4] = assay: Inhibition of Plasmodium falciparum AZ10011008 isolate in HRP2 ELISA; summary of the method: as §1
Plasmodium falciparum [5] = assay: Inhibition of Plasmodium falciparum in HRP2 ELISA
Summary of the method: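 Fresh P. falciparum clinical isolates from untreated patients with confirmed monoinfection, unfrozen, unwashed, not precultured, no serum added; 1.5% hematocrit in complete RPMI 1640 with 0.5% Albumax and 25 mg/liter gentamicin, tested in duplicate. Twofold serial dilutions, seven concentrations plus drug-free control, on predried plates; 72 h at 37.5°C under 5% CO2/5% O2/90% N2. Plates freeze-thawed twice, HRP2 sandwich ELISA at 450 nm; IC50 by nonlinear regression.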

Row | Structure (SMILES) | IC50 (Plasmodium falciparum [1]) [mg/L] | IC50 (Plasmodium falciparum [2]) [mg/L] | IC50 (Plasmodium falciparum [3]) [mg/L] | IC50 (Plasmodium falciparum [4]) [mg/L] | IC50 (Plasmodium falciparum [5]) [mg/L] | IC90 (Plasmodium falciparum [5]) [mg/L] | IC99 (Plasmodium falciparum [5]) [µg/mL]
1 | CC[C@H]1OC(=O)[C@H](C)[C@@H](O[C@H]2C[C@@](C)(OC)[C@@H](O)[C@H](C)O2)[C@H](C)[C@@H](O[C@@H]2O[C@H](C)C[C@H](N(C)C)[C@H]2O)[C@](C)(O)C[C@@H](C)CN(C)[C@H](C)[C@@H](O)[C@]1(C)O [AZITHROMYCIN] | 2.44 (≈ 3.26 µM) | 2.19 (≈ 2.92 µM) | 1.98 (≈ 2.64 µM) | 5.34 (≈ 7.13 µM) | 2.57 (≈ 3.43 µM) | 13.3 (≈ 17.8 µM) | 23.9
2 | CCN(CC)CCCC(C)Nc1ccnc2cc(Cl)ccc12 (centres undefined) [CHLOROQUINE] | – | – | – | – | – | 0.13 (≈ 0.405 µM) | 0.172
3 | C[C@H]1[C@@H](O)O[C@@H]2O[C@@]3(C)CC[C@H]4[C@H](C)CC[C@@H]1[C@@]24OO3 [ARTENIMOL] | 0.00024 (≈ 0.000844 µM) | 0.00038 (≈ 0.00134 µM) | 0.00027 (≈ 0.00095 µM) | 0.00091 (≈ 0.0032 µM) | 0.00053 (≈ 0.00186 µM) | 0.00143 (≈ 0.00503 µM) | 0.00228
4 | C=C[C@H]1CN2CC[C@H]1C[C@H]2[C@H](O)c1ccnc2ccc(OC)cc12 [QUININE] | 0.123 (≈ 0.38 µM) | 0.116 (≈ 0.359 µM) | – | 0.0828 (≈ 0.255 µM) | 0.0644 (≈ 0.198 µM) | 0.173 (≈ 0.533 µM) | 0.251
5 | OC(c1cc(C(F)(F)F)nc2c(C(F)(F)F)cccc12)C1CCCCN1 (centres undefined) [MEFLOQUINE] | – | – | – | – | – | 0.031 (≈ 0.0819 µM) | 0.0467
